PolyA inh = blocks polyadenylation in yeast reporter cells | S. cerevisiae SKY197-pL101 polyadenylation reporter, beta-gal luminescence; efflux-impaired pdr1/pdr3 knockout yeast; score 100 = 6 SD above DMSO | activity score, % at 12 µM | 0.02% of 300,000 active;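 active = lowest replicate activity score at least 50, where 100 means six control SD above control mean; inconclusive = lowest score under 50 but half or more replicates reach 50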;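 also: yeast exposed to compound for 9 h at 30 °C; higher score means more reporter readthrough which indicates perturbed polyadenylation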
Calb FLC = affects C. albicans growth with fluconazole; C. albicans CaCi-2 (fluconazole-resistant clinical isolate) + fluconazole, Alamar Blue growth, 48 h; growth inhibition, % (test concentration not listed); 0.57% of 300,000 active; AID 1979;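 active = growth inhibition above about 58% in most replicates, limit read from the data, passing the limit was not always enough; inconclusive = exactly half the replicates above a set limit; inactive = most replicates below a set limit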;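 also: all wells also contain fluconazole at 8 µg/ml as a sub-toxic cotreatment; 0% = median of DMSO wells and 100% = median of geldanamycin control wells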
T cruzi repl = blocks replication of Trypanosoma cruzi; 1.4% of 300,000 active; T. cruzi beta-gal in NIH3T3, luminescence, 90 h; inhibition, % (concentration not given with the values);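 active = mean inhibition across valid replicates above about 55%, limit read from the data; inconclusive = mean below that limit but half or more replicates reach it; inactive = mean below it, under half of replicates reach it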;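 also: signal also drops with host cell toxicity which is not excluded here; 0% = plate median of DMSO wells and 100% = zero luminescence signal; higher percent means less beta-gal luminescence so fewer parasites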
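System: NIH/3T3 fibroblasts plus reporter T. cruzi. Medium: DMEM plus 2% FBS. Probe or stimulus: 5000 reporter trypomastigotes per well. Compound: single 50 nL compound addition per well in DMSO. Incubation: co-culture of at least 90 h after 3 h attachment. Detection: GalScreen β-gal luminescence, detergent lysis, 60 min. Evaluation: parasite load inhibition, %.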
NALP1 yeast inh = NALP1 inhibition. S. cerevisiae NALP1/ASC/caspase-1 growth, X-gal OD620, 72 h. inhibition, % at 10 µM. 0.61% of 280,000 active; in the data active = inhibition mostly above about 24%, no sharp cut-off; inactive = mostly below about 32%
L major viab = Leishmania major promastigote growth inhibition; 9% of 200,000 active; inhibition, % at 10 µM; Leishmania major promastigotes, resazurin fluorescence viability; AID 1063; in the data active = inhibition above about 50%;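 also: promastigotes grown with compound for 44 hours at 28 °C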
NLRP3 yeast inh = inhibitors of NALP3 inflammasome in yeast; AID 2825; Yeast reconstituted NLRP3/ASC/caspase-1, beta-gal luminescence, 24 h; inhibition, % at 10 µM; 0.39% of 330,000 active;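 active = inhibition of 50% or more; inactive = inhibition below 50%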;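 also: plate controls were induced DMSO wells for no effect and uninduced yeast grown without galactose for full effect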
An asterisk follows results filed as active; ? = inconclusive; / = not tested or not shown. The sample as a whole holds a higher share of hits than the screen did.

SMILES | PolyA inh | Calb FLC | T cruzi repl | NALP1 yeast inh | L major viab | NLRP3 yeast inh
O=C(NCc1ccccc1)c1ccc(Cl)cc1 | 1 | -4 | -12 | / | / | 21
COC(=O)c1ccc(CNC(=O)C2CCC(=O)N(C3CCCCCC3)C2)cc1 (configuration not stated) | -3 | -10 | 5 | 20 | / | 13
C[C@H]1CNC(=O)C(=O)N1C[C@H](Cc1ccc(O)cc1)NC(=O)CC12CC3CC(CC(C3)C1)C2 | -14 | 3 | -4 | 12 | / | 3
CCOC(=O)c1ccc(NC(=O)Cn2cnc(S(=O)(=O)N3CCCC3)c2)cc1 | 7 | -4 | 0 | -26 | / | 15
CCC1(C)Nc2ccccc2C(=O)N1O (configuration not stated) | -3 | 27 | -16 | -9 | -3 | 13
COc1ccc(C(=O)NNC(=O)C(=O)NC(C)c2ccccc2)cc1OC (configuration not stated) | / | 17 | 3 | 4 | -3 | 20
CCc1ccccc1NC(=O)NC1CC2CCC(C1)N2Cc1cccs1 (configuration not stated) | 22 | -11 | -9 | 22 | 76* | 9
CC(=O)NC(C)c1cc(F)c2cccnc2c1O (configuration not stated) | / | / | / | / | / | 13
Cc1cccc(NC(=O)NNC(=O)COc2ccc([N+](=O)[O-])cc2)c1C | 13 | 2 | 1 | 6 | / | 10
O=C(CSc1nncn1-c1ccccc1F)NC1CCCCC1 | / | / | / | / | / | 4
COc1ccc(C(=O)OCC(=O)c2c(N)n(C)c(=O)n(C)c2=O)c(OC)c1OC | / | / | / | / | / | 13
COc1cccc(CNC(=O)CSc2ccc(-c3ccncc3)nn2)c1 | -21 | -2 | -3 | 53 | 89* | 9
COc1ccc(-c2noc(CCCC(=O)NC3CCCCC3)n2)cc1OC | -4 | 2 | 8 | 8 | / | 10
CCCc1nnc2n1N=C(c1ccc(C)cc1)CS2 | -7 | -3 | 6 | 4 | / | -5
O=C(c1ccc(Cl)cc1Cl)C1(n2cncn2)Oc2ccccc2C1O (configuration not stated) | -71 | -21 | 55* | 22 | 28 | -6
Cc1cc(NC(=O)c2cccc(S(=O)(=O)N3CCCCCC3)c2)no1 | -4 | -5 | 0 | -6 | -2 | 7
Cc1cc(C(=O)OCC(=O)NC2CCS(=O)(=O)C2)c2ccccc2n1 (configuration not stated) | 9 | 2 | -21 | 8 | -2 | -9
CCC(c1nnnn1C1CCCCC1)N1CCN(C2CCCC2)CC1 (configuration not stated) | 11 | -11 | 6 | 8 | 65* | 17
CCOc1ccccc1N1CCN(C(=S)NC(=O)C23CC4CC(CC(C4)C2)C3)CC1 | -20 | 7 | 14 | 29 | 31 | 12
CC1CN(S(=O)(=O)c2ccc(NC(=O)c3cc(-c4ccccc4O)n[nH]3)cc2)CC(C)O1 (configuration not stated) | -6 | 53 | 13 | -32 | 100* | 4
Cc1cccc(/C=C(\c2nc3ccccc3[nH]2)S(=O)(=O)c2ccccc2)c1 | -12 | 36 | 47 | 18 | 100* | /
N=c1c(C(=O)NCc2ccccc2)cc2c(=O)n3ccccc3nc2n1CCCN1CCOCC1 | / | / | / | -2 | / | 9
CC(C)[C@H](NC(=O)c1ccc(Br)cc1)C(=O)NC1CCCCC1 | / | / | / | / | / | 26
Cc1cccc(NC2=C(NC(=O)c3ccccc3)C(=O)c3ccccc3C2=O)c1 | -18 | -20 | -4 | 49 | 52* | 22
CN(C)S(=O)(=O)c1ccc(-c2ccccc2)cc1 | -3 | -4 | -9 | -22 | -12 | 17
SMILES | PolyA inh | Calb FLC | T cruzi repl | NALP1 yeast inh | L major viab | NLRP3 yeast inh
Cc1ccc2nc(N/N=C/c3ccccc3C#N)nc(-c3ccccc3)c2c1 | -17 | 0 | 18 | 8 | 62* | -1
CCOC(=O)c1[nH]c2ccc(F)cc2c1NC(=O)c1ccccc1C(=O)O | -99 | 85* | 29 | 20 | / | 4
COc1ccc(C(=O)c2ccc(N3CCOCC3)c([N+](=O)[O-])c2)cc1 | 3 | 10 | -1 | -15 | 8 | 20
Cc1ccc(Cl)cc1NC(=S)N(CCCN1CCOCC1)Cc1ccccn1 | 7 | 2 | 6 | 3 | -2 | -7
CS(=O)(=O)N1CCN(c2ccccc2[N+](=O)[O-])CC1 | -4 | -12 | -2 | 21 | 4 | 3
COc1ccc(-c2nc(C#N)c(NCc3cccnc3)o2)cc1OC | 12 | -7 | 64* | 9 | 96* | 3

Compound activity: PubChem, several laboratories
